Reference: ChEMBL document CHEMBL4813972, “A grafted peptidomimetic for EGFR heterodimerization inhibition: Implications in NSCLC models” (Eur J Med Chem, 2021)
The source made the active and inactive calls. The calls are words filed in the database; no cut-off is given here.

Tests used:
[1] = Toxicity in Foxn1nu/Foxn1+ mouse xenografted with human A549 cells harbouring KRAS mutant/wild type EGFR assessed as hyper-chromatic nuclei in lung at 6 mg/kg, iv administered twice a week for 5 weeks; details: in vivo, 840 h
A549 = experiment: Effect on HER2 expression in human A549 cells at 1 uM incubated for 40 hrs by Western blot analysis; type: functional, cell-based
[2] = molecular target: Receptor tyrosine-protein kinase erbB-2 (Homo sapiens) (UniProt P04626); experiment: Binding affinity to HER2 domain IV (unknown origin) by SPR analysis
Receptor tyrosine-protein kinase erbB-2 (Homo sapiens), sequence (P04626 whole entry, the tested form may be a part): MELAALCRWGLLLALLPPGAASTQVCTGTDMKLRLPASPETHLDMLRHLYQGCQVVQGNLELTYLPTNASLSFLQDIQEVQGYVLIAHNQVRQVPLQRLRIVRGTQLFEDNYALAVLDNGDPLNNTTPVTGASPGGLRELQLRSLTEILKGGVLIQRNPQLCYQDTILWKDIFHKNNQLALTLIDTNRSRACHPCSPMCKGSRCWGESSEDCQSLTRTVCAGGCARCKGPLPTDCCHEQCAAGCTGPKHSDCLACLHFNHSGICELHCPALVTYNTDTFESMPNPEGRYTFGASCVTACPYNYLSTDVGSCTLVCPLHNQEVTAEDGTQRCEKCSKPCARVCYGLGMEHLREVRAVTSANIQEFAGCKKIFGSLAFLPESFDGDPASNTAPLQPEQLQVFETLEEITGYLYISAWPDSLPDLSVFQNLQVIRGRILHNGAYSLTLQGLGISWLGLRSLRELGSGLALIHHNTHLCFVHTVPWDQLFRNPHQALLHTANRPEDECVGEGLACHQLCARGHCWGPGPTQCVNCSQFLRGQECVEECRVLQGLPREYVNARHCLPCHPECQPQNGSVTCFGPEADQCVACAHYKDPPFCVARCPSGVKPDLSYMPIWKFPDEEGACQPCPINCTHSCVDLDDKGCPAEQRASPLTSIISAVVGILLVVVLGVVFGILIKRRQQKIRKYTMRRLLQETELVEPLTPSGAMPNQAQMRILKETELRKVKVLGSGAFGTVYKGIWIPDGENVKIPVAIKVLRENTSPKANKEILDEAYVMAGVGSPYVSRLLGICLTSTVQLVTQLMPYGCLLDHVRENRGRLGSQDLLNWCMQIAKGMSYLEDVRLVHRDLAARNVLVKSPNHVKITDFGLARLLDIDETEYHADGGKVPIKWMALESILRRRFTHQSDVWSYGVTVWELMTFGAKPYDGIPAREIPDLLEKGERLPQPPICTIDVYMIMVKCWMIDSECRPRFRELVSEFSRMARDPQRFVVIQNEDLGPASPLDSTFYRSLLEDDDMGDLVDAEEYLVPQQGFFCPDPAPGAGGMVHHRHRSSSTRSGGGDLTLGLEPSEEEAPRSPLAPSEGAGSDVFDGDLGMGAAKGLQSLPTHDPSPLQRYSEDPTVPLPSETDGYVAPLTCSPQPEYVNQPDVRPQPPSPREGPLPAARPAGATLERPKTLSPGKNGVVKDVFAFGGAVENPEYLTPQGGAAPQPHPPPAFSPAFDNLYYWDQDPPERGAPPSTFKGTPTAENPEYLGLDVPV

[3] = Thermal stability of compound at 15 uM incubated at 25 to 75 degC in presence of DTT by circular dichroism spectrometry; type: physicochemical
[4] = Toxicity in BALB/c mouse assessed as Ki-67 expression in CD8+ at 6 mg/kg, iv administered on day 0 and 10 and spleenocytes collected on day 13 and incubated for 48 hrs by flow cytometry analysis; type: organism-based; details: in vivo, 360 h, time 15 day
How it was run: (§1)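 Female BALB/c mice given 6 mg/kg peptide in PBS i.v. (or PBS) on days 0 and 10, 12 mice in total. Splenocytes harvested day 13, RBC-lysed, and ≥2×10^6 cultured 48 h in RPMI/10% FBS with control media or peptide. Cells then stained for viability, CD3/CD4/CD8a and intracellular Ki67, and analyzed by flow cytometry.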

Mus musculus [5] = experiment: In vivo inhibition of HER2/HER3 dimerization in human A549 cells harbouring KRAS mutant/wild type EGFR xenografted in Foxn1nu/Foxn1+ mouse by measuring reduction in red fluorescence at 6 mg/kg, iv administered twice a week for 5 weeks by proximity ligation assay; type: functional, organism-based
How it was run: (§2)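 Lung tumor sections from the A549-Red-FLuc i.v. metastasis mice (6 mg/kg i.v. twice weekly; sacrificed day 35). FFPE sections had citrate pH 6.0 antigen retrieval at 100 °C, peroxidase and serum blocking, primaries overnight at 4 °C, and PLA probes for EGFR:HER2 and HER2:HER3. Red fluorescence imaged at 40×.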

BT-474 = experiment: Antiproliferative activity against human BT-474 cells overexpressing HER2 assessed as cell growth inhibition incubated for 72 hrs by cell titer glo assay; type: functional, cell-based; details: BT-474, 72 h
[6] = molecular target: T1, ErbB-2/ErbB-3 heterodimer (Homo sapiens) (UniProt P04626+P21860); experiment: Inhibition of HER2/HER3 dimerization in human A549 cells incubated for 48 hrs by proximity ligation assay; type: cell-based; details: dose 0.5-1 µM
How it was run: (§3)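 A549 or Calu-3 cells (~1×10^4/well) on chamber slides, treated 48 h with 0.5 or 1 μM peptide. Controls: no compound, and one primary antibody omitted. Cells fixed in cold methanol, primary antibodies (EGFR, HER2, HER3) applied overnight at 4 °C, then PLA probes. Red fluorescence imaged at 40x and quantified over 3–6 fields.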

[7] = molecular target: T1, ErbB-2/ErbB-3 heterodimer (Homo sapiens); experiment: Inhibition of HER2/HER3 dimerization in human Calu-3 cells incubated for 48 hrs by proximity ligation assay; type: cell-based
How it was run: as §3

[8] = molecular target: Epidermal growth factor receptor and ErbB2 (HER1 and HER2) (Homo sapiens) (UniProt P04626+P00533); experiment: Inhibition of HER2/EGFR dimerization in human Calu-3 cells incubated for 48 hrs by proximity ligation assay; type: cell-based; details: dose 0.5-1 µM
How it was run: as §3

Calu-3 = experiment: Antitumor activity in human Calu-3 cells xenografted in Foxn1nu/Foxn1+ mouse assessed as reduction in tumor growth at 8 mg/kg, IT(Intratumoral) administered thrice a week for 21 days and measured on day 21 relative to control; type: functional, organism-based; details: time 21.0 day
[9] = molecular target: Receptor tyrosine-protein kinase erbB-2 (Homo sapiens) (UniProt P04626); experiment: Inhibition of HER2 ECD in human A549 cells assessed as reduction in HER2 intracellular kinase domain phosphorylation at 1 uM incubated for 40 hrs by Western blot analysis; type: cell-based
MCF7 = experiment: Antiproliferative activity against human MCF7 cells with silenced HER2 assessed as cell growth inhibition incubated for 72 hrs by cell titer glo assay; type: functional, cell-based; details: MCF7, 72 h
How it was run: (§4)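 Cells seeded at 1×10^4 per well, left overnight at 37 °C/5% CO2, then exposed to a concentration series of peptide (up to 200, down to 0.01 μM) for 72 h. 1% SDS and 1% DMSO served as controls. Cells were PBS-washed, CellTiter-Glo added and luminescence read. IC50 taken from three independent experiments per cell line.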

NCI-H1975 = experiment: Synergistic antiproliferative activity against human NCI-H1975 cells assessed as combination index after 72 hrs in presence of erlotinib by cell titer glo assay; type: functional
[10] = molecular target: Receptor tyrosine-protein kinase erbB-2 (Homo sapiens) (UniProt P04626); experiment: Binding affinity to HER2 (unknown origin) assessed as reduction in heterodimerization of HER2/EGFR by competitive based SPR analysis
How it was run: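 Competitive SPR: EGFR with EGF immobilized on a CM5 chip. HER2 protein fixed at 200 nM was preincubated 15 min in HEPES buffer with varying peptide, then injected. Read-out was the drop in response units. Surface regenerated with glycine pH 2.2 between injections.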

MCF-10A = experiment: Cytotoxicity against human MCF-10A cells assessed as cell growth inhibition incubated for 72 hrs by cell titer glo assay; type: cell-based
How it was run: as §4

[11] = Toxicity in BALB/c mouse assessed as Ki-67 expression in CD4+ at 6 mg/kg, iv administered on day 0 and 10 and spleenocytes collected on day 13 and incubated for 48 hrs by flow cytometry analysis; type: organism-based; details: in vivo, 360 h, time 15 day
How it was run: as §1

[12] = Thermal stability of compound at 15 uM incubated at 25 to 75 degC by MALDI-TOF analysis; type: physicochemical
How it was run: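 Peptide at 15 μM in acetonitrile heated from 25 to 75 °C. Mass checked at 25, 50 and 70 °C and at the end of the run.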

[13] = molecular target: Receptor tyrosine-protein kinase erbB-2 (Homo sapiens) (UniProt P04626); experiment: Binding affinity to HER2 ECD (unknown origin) by SPR analysis
Mus musculus [14] = experiment: In vivo inhibition of HER2 in human Calu-3 cells xenografted in Foxn1nu/Foxn1+ mouse assessed as reduction in HER2 phosphorylation at 8 mg/kg, IT(Intratumoral) administered thrice a week for 28 days and measured on day 28 by Western blot analysis; type: functional, organism-based; details: time 28.0 day
How it was run: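 Tumors taken from the Calu-3 intratumoral study (8 mg/kg three times weekly, 28 days). Two tumors frozen at −80 °C, homogenized and immunoblotted for p-HER2. Others fixed, paraffin-embedded and sectioned at 5 μm. Sections underwent citrate pH 6.0 antigen retrieval, H2O2 block and BSA/NGS/Triton block, EGFR/HER2 primaries overnight at 4 °C, then PLA probes; imaged at 10X/40X.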

[15] = Toxicity in BALB/c mouse assessed as Ki-67 expression in spleenocytes at 6 mg/kg, iv administered on day 0 and 10 and spleenocytes collected on day 13 and incubated for 48 hrs by flow cytometry analysis; type: organism-based; details: in vivo, 360 h, time 15 day
How it was run: as §1

[16] = Toxicity in Foxn1nu/Foxn1+ mouse xenografted with human A549 cells harbouring KRAS mutant/wild type EGFR assessed as eosinophilic cytoplasm in lung at 6 mg/kg, iv administered twice a week for 5 weeks; details: in vivo, 840 h
Mus musculus [17] = experiment: In vivo inhibition of HER2/EGFR dimerization in human A549 cells harbouring KRAS mutant/wild type EGFR xenografted in Foxn1nu/Foxn1+ mouse by measuring reduction in red fluorescence at 6 mg/kg, iv administered twice a week for 5 weeks by proximity ligation assay; type: functional, organism-based
How it was run: as §2

**Q.** What does the source list for `CC[C@H](C)[C@H]1C(=O)NC(=O)[C@H](CCCNC(=N)N)NC(=O)C[C@@H](c2cccc3ccccc23)NC(=O)N[C@H]2CSSC[C@H](NC(=O)C[C@@H](c3cccc4ccccc34)NC(=O)[C@H](CCCNC(=N)N)NC(=O)[C@@H]3CCCN3C(=O)[C@@H]3CCCN13)C(=O)N[C@@H](Cc1ccccc1)C(=O)N1CCC[C@H]1C(=O)N[C@@H](CC(=O)O)C(=O)NC(=O)[C@H](CC(=O)O)NC(=O)[C@H](Cc1ccccc1)NC2=O`?
**A.** Activity [1]: Non-Toxic; Activity (A549): inactive; Activity [2]: Dose-Dependent Effect; Stabilty [3]: Stable; Activity [4]: Non-Toxic; inhibition (Mus musculus [5]): Active; IC50 (BT-474): 0.28 µM; inhibition [6]: Dose-Dependent Effect; inhibition [7]: Dose-Dependent Effect; inhibition [8]: Dose-Dependent Effect; Activity (Calu-3): Active; inhibition [9]: Active; IC50 (MCF7): > 20 µM; CI (NCI-H1975): 0.76; Activity [10]: Active; IC50 (MCF-10A): > 40 µM; Activity [11]: Non-Toxic; Stabilty [12]: Stable; Activity [13]: Dose-Dependent Effect; inhibition (Mus musculus [14]): Active; Activity [15]: Non-Toxic; Activity [16]: Non-Toxic; inhibition (Mus musculus [17]): Active
